Measurements from ChEMBL document CHEMBL3877264, “Quinolidene-rhodanine conjugates: Facile synthesis and biological evaluation” (Eur J Med Chem, 2017).
Converted amounts (≈) assume the structure as drawn.

Assays:
Assay type in all cases: functional
[1] = tested on: Mycobacterium tuberculosis; test: Growth inhibition of Mycobacterium bovis BCG ATCC 35743 at active stage measured after 8 days by nitrate reductase dye based two fold dilution method; details: BCG str. ATCC 35743, 192 h
In short: (§1)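 M. bovis BCG was grown in Dubos medium and assayed in Mycobacterium pheli minimal medium (pH 6.6), with compounds from DMSO stocks. Incubation lasted 8 days for active and 12 days for dormant cultures. Viability was read by nitrate reductase at 540 nm against cell-free blanks, with vehicle set as 100% growth. Primary screen was at 30, 10 and 3 µg/ml, in triplicate, mean ± SD. MIC was taken from dose-response curves.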

[2] = tested on: Mycobacterium tuberculosis; test: Growth inhibition of Mycobacterium bovis BCG ATCC 35743 at dormant stage at 3 ug/ml measured after 12 days by nitrate reductase dye based two fold dilution method relative to control; details: BCG str. ATCC 35743, 288 h, read-out: GI; in short: as §1
[3] = tested on: Pseudomonas fluorescens; test: Growth inhibition of Pseudomonas fluorescens NCIM 2036 at 30 ug/ml measured after 8 hrs relative to control; details: NCIM 2036, 8 h, read-out: GI
In short: (§2)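 Bacteria grown in LB at 37 °C and 180 rpm to OD 1. Compounds added to wells, then 0.1% inoculum of 1 OD culture (620 nm). Growth read as OD at 620 nm after 8 h for gram-negative and after 12 h for gram-positive strains.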

[4] = tested on: Pseudomonas fluorescens; test: Growth inhibition of Pseudomonas fluorescens NCIM 2036 at 10 ug/ml measured after 8 hrs relative to control; details: NCIM 2036, 8 h, read-out: GI; in short: as §2
[5] = Antifungal activity against Fusarium oxysporum NCIM 1332 by standard agar method
In short: (§3)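 MICs determined by standard agar method; DMSO as solvent control.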

[6] = tested on: Staphylococcus aureus; test: Growth inhibition of Staphylococcus aureus NCIM 2010 at 30 ug/ml measured after 12 hrs relative to control; details: NCIM 2010, 12 h, read-out: GI; in short: as §2
[7] = tested on: Pseudomonas fluorescens; test: Growth inhibition of Pseudomonas fluorescens NCIM 2036 at 3 ug/ml measured after 8 hrs relative to control; details: NCIM 2036, 8 h, read-out: GI; in short: as §2
[8] = Antifungal activity against Cryptococcus neoformans NCIM 576 by standard agar method; in short: as §3
[9] = tested on: Bacillus subtilis; test: Growth inhibition of Bacillus subtilis NCIM 2079 at 30 ug/ml measured after 12 hrs relative to control; details: NCIM 2079, 12 h, read-out: GI; in short: as §2
[10] = tested on: Escherichia coli; test: Antibacterial activity against Escherichia coli NCIM 2688 measured after 8 hrs; details: NCIM 2688, 8 h; in short: as §2
[11] = tested on: Escherichia coli; test: Growth inhibition of Escherichia coli NCIM 2688 at 3 ug/ml measured after 8 hrs relative to control; details: NCIM 2688, 8 h, read-out: GI; in short: as §2
[12] = tested on: Mycobacterium tuberculosis; test: Growth inhibition of Mycobacterium bovis BCG ATCC 35743 at dormant stage at 30 ug/ml measured after 12 days by nitrate reductase dye based two fold dilution method relative to control; details: BCG str. ATCC 35743, 288 h, read-out: GI; in short: as §1
[13] = tested on: Bacillus subtilis; test: Growth inhibition of Bacillus subtilis NCIM 2079 at 3 ug/ml measured after 12 hrs relative to control; details: NCIM 2079, 12 h, read-out: GI; in short: as §2
[14] = tested on: Aspergillus flavus; test: Antifungal activity against Aspergillus flavus NCIM 539 by standard agar method; in short: as §3
[15] = tested on: Staphylococcus aureus; test: Antibacterial activity against of Staphylococcus aureus NCIM 2010 measured after 12 hrs; details: NCIM 2010, 12 h; in short: as §2
[16] = tested on: Staphylococcus aureus; test: Growth inhibition of Staphylococcus aureus NCIM 2010 at 3 ug/ml measured after 12 hrs relative to control; details: NCIM 2010, 12 h, read-out: GI; in short: as §2
[17] = tested on: Mycobacterium tuberculosis; test: Growth inhibition of Mycobacterium tuberculosis H37Ra ATCC 25177 at dormant stage measured after 12 days by XTT dye based two fold dilution method; details: H37Ra ATCC 25177, 288 h
In short: (§4)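 MTB H37Ra was grown in Dubos medium, then exposed in Mycobacterium pheli minimal medium (pH 6.6) to compounds dissolved in DMSO. The assay ended on day 8 (active) or day 12 (dormant). Viable cells were measured by XTT reduction menadione assay at 470 nm, blank-corrected, relative to vehicle control. Triplicates were expressed as mean ± SD. MIC came from dose-response curves.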

[18] = tested on: Mycobacterium tuberculosis; test: Growth inhibition of Mycobacterium bovis BCG ATCC 35743 at dormant stage at 10 ug/ml measured after 12 days by nitrate reductase dye based two fold dilution method relative to control; details: BCG str. ATCC 35743, 288 h, read-out: GI; in short: as §1
[19] = tested on: Bacillus subtilis; test: Antibacterial activity against Bacillus subtilis NCIM 2079 measured after 12 hrs; details: NCIM 2079, 12 h; in short: as §2
[20] = tested on: Pseudomonas fluorescens; test: Antibacterial activity against Pseudomonas fluorescens NCIM 2036 measured after 8 hrs; details: NCIM 2036, 8 h; in short: as §2
[21] = tested on: Escherichia coli; test: Growth inhibition of Escherichia coli NCIM 2688 at 10 ug/ml measured after 8 hrs relative to control; details: NCIM 2688, 8 h, read-out: GI; in short: as §2
[22] = tested on: Bacillus subtilis; test: Growth inhibition of Bacillus subtilis NCIM 2079 at 10 ug/ml measured after 12 hrs relative to control; details: NCIM 2079, 12 h, read-out: GI; in short: as §2
[23] = tested on: Candida albicans; test: Antifungal activity against Candida albicans NCIM 3471 by standard agar method; in short: as §3
[24] = tested on: Aspergillus niger; test: Antifungal activity against Aspergillus niger NCIM 1196 by standard agar method; in short: as §3
[25] = tested on: Escherichia coli; test: Growth inhibition of Escherichia coli NCIM 2688 at 30 ug/ml measured after 8 hrs relative to control; details: NCIM 2688, 8 h, read-out: GI; in short: as §2
[26] = tested on: Mycobacterium tuberculosis; test: Growth inhibition of Mycobacterium bovis BCG ATCC 35743 at dormant stage measured after 12 days by nitrate reductase dye based two fold dilution method; details: BCG str. ATCC 35743, 288 h; in short: as §1
[27] = tested on: Staphylococcus aureus; test: Growth inhibition of Staphylococcus aureus NCIM 2010 at 10 ug/ml measured after 12 hrs relative to control; details: NCIM 2010, 12 h, read-out: GI; in short: as §2
[28] = tested on: Mycobacterium tuberculosis; test: Growth inhibition of Mycobacterium tuberculosis H37Ra ATCC 25177 at active stage measured after 8 days by XTT dye based two fold dilution method; details: H37Ra ATCC 25177, 192 h; in short: as §4

For `COc1ccc2nc(Cl)c(/C=C3\SC(=S)N(CCC(=O)O)C3=O)cc2c1`, the IC50 [1] was over 30 µg/mL, the IC90 [1] was over 30 µg/mL and the inhibition of growth at 3 µg/mL [2] was 25.4%. For the same compound, the inhibition of growth at 30 µg/mL [3] was -27.3%, the inhibition of growth at 10 µg/mL [4] was -17% and the MIC [5] was 175 µg/mL (≈ 428 µM). The inhibition of growth at 30 µg/mL [6] was -16.1%, the inhibition of growth at 3 µg/mL [7] was -4.49% and the MIC [8] was 150 µg/mL (≈ 367 µM). It also gave an inhibition of growth at 30 µg/mL [9] of -3.99%, an MIC [10] of over 30 µg/mL and an inhibition of growth at 3 µg/mL [11] of 20.7%. The inhibition of growth at 30 µg/mL [12] was 27.2%, the inhibition of growth at 3 µg/mL [13] was -6.61% and the MIC [14] was 100 µg/mL (≈ 245 µM). For the same compound, the MIC [15] was over 30 µg/mL, the inhibition of growth at 3 µg/mL [16] was -2.06% and the IC50 [17] was over 30 µg/mL. For the same compound, the IC90 [17] was over 30 µg/mL, the inhibition of growth at 10 µg/mL [18] was 27.2% and the MIC [19] was over 30 µg/mL. The MIC [20] was over 30 µg/mL, the inhibition of growth at 10 µg/mL [21] was 14.4% and the inhibition of growth at 10 µg/mL [22] was -1.08%. It also gave an MIC [23] of 125 µg/mL (≈ 306 µM), an MIC [24] of 175 µg/mL (≈ 428 µM) and an inhibition of growth at 30 µg/mL [25] of 13.5%. For the same compound, the IC50 [26] was over 30 µg/mL, the IC90 [26] was over 30 µg/mL and the inhibition of growth at 10 µg/mL [27] was -21.7%. For the same compound, the IC50 [28] was over 30 µg/mL and the IC90 [28] was over 30 µg/mL.
With `Cc1ccc2cc(/C=C3\SC(=S)NC3=O)c(Cl)nc2c1` the IC50 [1] was over 30 µg/mL, the IC90 [1] was over 30 µg/mL and the inhibition of growth at 3 µg/mL [2] was 11.4%. It also gave an inhibition of growth at 30 µg/mL [3] of 12.2%, an inhibition of growth at 10 µg/mL [4] of 27.1% and an MIC [5] of 100 µg/mL (≈ 312 µM). The inhibition of growth at 30 µg/mL [6] was 6.45%, the inhibition of growth at 3 µg/mL [7] was -8.82% and the MIC [8] was 50 µg/mL (≈ 156 µM). It also gave an inhibition of growth at 30 µg/mL [9] of -9.15%, an MIC [10] of over 30 µg/mL and an inhibition of growth at 3 µg/mL [11] of 13.8%. For the same compound, the inhibition of growth at 30 µg/mL [12] was 11.4%, the inhibition of growth at 3 µg/mL [13] was -2.83% and the MIC [14] was 50 µg/mL (≈ 156 µM). The MIC [15] was over 30 µg/mL, the inhibition of growth at 3 µg/mL [16] was -13.7% and the IC50 [17] was over 30 µg/mL. It also gave an IC90 [17] of over 30 µg/mL, an inhibition of growth at 10 µg/mL [18] of 15% and an MIC [19] of over 30 µg/mL. It also gave an MIC [20] of over 30 µg/mL, an inhibition of growth at 10 µg/mL [21] of 11.3% and an inhibition of growth at 10 µg/mL [22] of -4.08%. It also gave an MIC [23] of 100 µg/mL (≈ 312 µM), an MIC [24] of 75 µg/mL (≈ 234 µM) and an inhibition of growth at 30 µg/mL [25] of 12.9%. For the same compound, the IC50 [26] was over 30 µg/mL, the IC90 [26] was over 30 µg/mL and the inhibition of growth at 10 µg/mL [27] was -4.88%. The IC50 [28] was over 30 µg/mL and the IC90 [28] was over 30 µg/mL.
In the case of `Cc1ccc2nc(Cl)c(/C=C3\SC(=S)NC3=O)cc2c1`, the IC50 [1] is reported as over 30 µg/mL, the IC90 [1] is reported as over 30 µg/mL and the inhibition of growth at 3 µg/mL [2] is reported as -19.3%. The inhibition of growth at 30 µg/mL [3] was 18.4%, the inhibition of growth at 10 µg/mL [4] was 17.5% and the MIC [5] was 100 µg/mL (≈ 312 µM). For the same compound, the inhibition of growth at 30 µg/mL [6] was -44%, the inhibition of growth at 3 µg/mL [7] was 23.9% and the MIC [8] was 150 µg/mL (≈ 468 µM). For the same compound, the inhibition of growth at 30 µg/mL [9] was -16.6%, the MIC [10] was over 30 µg/mL and the inhibition of growth at 3 µg/mL [11] was -7.51%. It also gave an inhibition of growth at 30 µg/mL [12] of -24.3%, an inhibition of growth at 3 µg/mL [13] of -8.73% and an MIC [14] of 125 µg/mL (≈ 390 µM). The MIC [15] was over 30 µg/mL, the inhibition of growth at 3 µg/mL [16] was -49.2% and the IC50 [17] was over 30 µg/mL. It also gave an IC90 [17] of over 30 µg/mL, an inhibition of growth at 10 µg/mL [18] of -18.4% and an MIC [19] of over 30 µg/mL. The MIC [20] was over 30 µg/mL, the inhibition of growth at 10 µg/mL [21] was -6.34% and the inhibition of growth at 10 µg/mL [22] was -3.58%. For the same compound, the MIC [23] was 175 µg/mL (≈ 545 µM), the MIC [24] was 125 µg/mL (≈ 390 µM) and the inhibition of growth at 30 µg/mL [25] was -7.51%. It also gave an IC50 [26] of over 30 µg/mL, an IC90 [26] of over 30 µg/mL and an inhibition of growth at 10 µg/mL [27] of -30.8%. It also gave an IC50 [28] of over 30 µg/mL and an IC90 [28] of over 30 µg/mL.
